Results published in ChEMBL document CHEMBL2440062, “New nucleotide-competitive non-nucleoside inhibitors of terminal deoxynucleotidyl transferase: discovery, characterization, and crystal structure in complex with the target” (J Med Chem, 2013).
Active and inactive are the calls of the source. No cut-off for these calls is given here.

How the values were obtained:
[1] = target: T1, DNA nucleotidylexotransferase (Homo sapiens, UniProt P04053); assay: Non-competitive inhibition of human TdT using 3'-OH as substrate
T1 sequence (P04053 whole entry): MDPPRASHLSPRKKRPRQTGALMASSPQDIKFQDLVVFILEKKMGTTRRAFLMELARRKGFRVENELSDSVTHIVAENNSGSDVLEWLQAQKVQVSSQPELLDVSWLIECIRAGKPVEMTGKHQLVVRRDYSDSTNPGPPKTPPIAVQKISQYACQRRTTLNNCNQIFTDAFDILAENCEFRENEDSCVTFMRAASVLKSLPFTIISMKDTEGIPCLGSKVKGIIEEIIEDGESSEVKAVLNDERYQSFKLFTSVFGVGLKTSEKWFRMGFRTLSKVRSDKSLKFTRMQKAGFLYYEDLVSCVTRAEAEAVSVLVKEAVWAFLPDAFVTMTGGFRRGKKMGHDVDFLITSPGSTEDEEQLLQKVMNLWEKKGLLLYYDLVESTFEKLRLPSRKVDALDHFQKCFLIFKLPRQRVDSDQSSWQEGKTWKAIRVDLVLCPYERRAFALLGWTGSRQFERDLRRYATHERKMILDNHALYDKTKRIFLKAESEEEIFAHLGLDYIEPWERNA

HeLa [2] = assay: Cytotoxicity against TdT-deficient human HeLa cells assessed as growth inhibition after 24 to 48 hrs by MTT assay; assay type: cell-based
Procedure, shortened: (§1)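 MOLT-4 cells were grown in RPMI-1640 and HeLa cells in DMEM, with 10% FCS at 37 °C. Cells were seeded at 10^5 per well, given 24 h to attach, then exposed to compounds (0.1–100 range) for 24 or 48 h. MTT at 1 mg/mL was added for 2 h at 37 °C, formazan was dissolved in DMSO, and absorbance read at 550 nm versus 0.5% DMSO vehicle. IC50 was obtained by regression, in triplicate.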

MOLT-4 [3] = assay: Cytotoxicity against human MOLT4 cells overexpressing TdT assessed as growth inhibition after 24 to 48 hrs by MTT assay; assay type: functional, cell-based; procedure, shortened: as §1
[4] = target: T1, DNA nucleotidylexotransferase; assay: Inhibition of human recombinant TdT using [3H]dNTP as substrate after 10 mins by scintillation counting analysis
Procedure, shortened: (§2)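 TdT was from Trevigen. TCA-precipitated radioactivity was counted. ID50 came from dose–response fitting. For kinetics, DNA or dNTP was varied at increasing inhibitor, and Ki was obtained via Cheng–Prusoff for a competitive model.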

[5] = target: T2, DNA polymerase lambda (Homo sapiens) (UniProt Q9UGP5); assay: Inhibition of human recombinant full length DNA polymerase lambda TdT-like activity using [3H]dNTP as substrate after 10 mins by scintillation counting analysis
T2 sequence (whole entry): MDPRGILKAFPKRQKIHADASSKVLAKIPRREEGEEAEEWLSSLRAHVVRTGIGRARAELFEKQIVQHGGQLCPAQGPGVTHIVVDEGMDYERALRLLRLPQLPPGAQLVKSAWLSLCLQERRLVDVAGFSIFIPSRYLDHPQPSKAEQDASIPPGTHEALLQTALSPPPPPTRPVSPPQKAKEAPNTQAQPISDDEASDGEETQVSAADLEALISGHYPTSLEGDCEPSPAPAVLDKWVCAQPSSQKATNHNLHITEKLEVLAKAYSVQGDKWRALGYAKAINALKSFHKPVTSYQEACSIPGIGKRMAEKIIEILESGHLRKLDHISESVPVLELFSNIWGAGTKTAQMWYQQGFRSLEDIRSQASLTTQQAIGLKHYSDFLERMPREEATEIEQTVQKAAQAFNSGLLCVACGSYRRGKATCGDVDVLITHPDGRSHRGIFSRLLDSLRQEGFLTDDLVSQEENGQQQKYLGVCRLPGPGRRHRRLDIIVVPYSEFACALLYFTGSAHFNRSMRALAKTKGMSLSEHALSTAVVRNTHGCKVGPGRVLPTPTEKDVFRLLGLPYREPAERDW
Procedure, shortened: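 Full-length recombinant human pol λ (>90% pure) was tested for template-independent activity. Acid-insoluble radioactivity was counted, and ID50 came from dose–response fitting.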

DNA polymerase beta = DNA polymerase beta (Homo sapiens, UniProt P06746); assay: Inhibition of human recombinant DNA polymerase beta
[6] = target: T1, DNA nucleotidylexotransferase; assay: Competitive inhibition of human TdT using TTP as substrate; procedure, shortened: as §2
Homo sapiens [7] = species: Homo sapiens; assay: Binding affinity to human TdT/DNA/dNTP ternary complex
Procedure, shortened: (§3)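 Association (kon) and dissociation (koff) rates measured for binding to binary enzyme–DNA and ternary enzyme–DNA–dNTP complexes of TdT.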

Homo sapiens [8] = species: Homo sapiens; assay: Binding affinity to human TdT/DNA binary complex; procedure, shortened: as §3
[9] = target: T2, DNA polymerase lambda (Homo sapiens); assay: Inhibition of human recombinant full length DNA polymerase lambda using [3H]dTTP as substrate and 10 poly(dA)/oligo(dT) as template-primer after 15 mins by scintillation counting analysis
Procedure, shortened: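 Recombinant full-length human pol λ at 50 nM was assayed with 0.2 μM poly(dA)/oligo(dT)10:1 (3′-OH ends) and 5 μM [3H]dTTP (5 Ci/mmol). Incubation was 15 min at 37 °C. TCA precipitates were scintillation counted.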

MOLT-4 [10] = assay: Upregulation of p53 protein expression in human MOLT4 cells overexpressing TdT at IC50 after 30 hrs by Western blot analysis; assay type: functional, cell-based
Procedure, shortened: (§4)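 1 × 10^6 cells were incubated with or without compound, then lysed in cold buffer (50 mM Tris, 150 mM NaCl, 10 mM EDTA, 1% Triton) with protease inhibitors. Equal protein was run on 8–12% SDS-PAGE and blotted to nitrocellulose. Membranes were probed overnight at 4 °C with antibodies to cyclin E2, cyclin A, p53 or caspase 3, detected by HRP/ECL, and normalized to actin by densitometry.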

MOLT-4 [11] = assay: Downregulation of cyclin A protein expression in human MOLT4 cells overexpressing TdT at 30 uM by Western blot analysis; assay type: functional, cell-based; procedure, shortened: as §4
HeLa [12] = assay: Cell cycle arrest in TdT-deficient human HeLa cells at 30 uM after 24 hrs by propidium iodide staining-based FACS flow cytometric analysis; assay type: ADME
Procedure, shortened: (§5)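 Cells at 2.5 × 10^5 cells/mL were treated 24 h with compound or vehicle. They were washed in PBS, trypsinized, and stained 30 min at 4 °C in the dark with 0.1% sodium citrate, 0.1% Triton X-100 and propidium iodide. Analysis was by FACScan flow cytometry, giving the percentage of cells in G0/G1, S and G2/M.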

MOLT-4 [13] = assay: Induction of apoptosis in human MOLT4 cells overexpressing TdT assessed as caspase-3 cleavage by Western blot analysis; assay type: functional, cell-based; procedure, shortened: as §4
MOLT-4 [14] = assay: Cell cycle arrest in human MOLT4 cells overexpressing TdT assessed as accumulation at S phase at 30 uM after 24 hrs by propidium iodide staining-based FACS flow cytometric analysis relative to vehicle-treated control; assay type: functional; procedure, shortened: as §5
MOLT-4 [15] = assay: Cell cycle arrest in human MOLT4 cells overexpressing TdT assessed as decrease of cells in G1 phase at 30 uM after 24 hrs by propidium iodide staining-based FACS flow cytometric analysis relative to vehicle-treated control; assay type: functional; design: scale not given: the % may be the effect or the level left; procedure, shortened: as §5
HeLa [16] = assay: Induction of apoptosis in TdT-deficient human HeLa cells assessed as caspase-3 cleavage by Western blot analysis; assay type: cell-based; procedure, shortened: as §4
MOLT-4 [17] = assay: Downregulation of cyclin A protein expression in human MOLT4 cells overexpressing TdT at 30 to 50 uM by Western blot analysis; assay type: functional, cell-based; procedure, shortened: as §4

O=C(/C=C/c1cn(Cc2ccc(O)cc2)c2ccccc12)CC(=O)C(=O)O
Ki [1]: 0.5 µM
IC50 (HeLa [2]): > 40 µM
IC50 (MOLT-4 [3]): 20 µM
ID50 [4]: 0.9 µM
ID50 [5]: > 40 µM
IC50 (DNA polymerase beta): > 40 µM
Ki [6]: 0.45 µM
inhibition (Homo sapiens [7]): inactive
inhibition (Homo sapiens [8]): Active
ID50 [9]: > 40 µM

O=C(/C=C/c1cc(C(=O)c2ccccc2F)c[nH]1)CC(=O)C(=O)O
Ki [1]: 0.4 µM
IC50 (HeLa [2]): > 40 µM
IC50 (MOLT-4 [3]): 20 µM
ID50 [4]: 1.7 µM
ID50 [5]: 27 µM
IC50 (DNA polymerase beta): > 40 µM
Ki [6]: 0.5 µM
inhibition (Homo sapiens [7]): inactive
inhibition (Homo sapiens [8]): Active
ID50 [9]: > 40 µM

CCOC(=O)C(=O)CC(=O)/C=C/c1cc(C(=O)c2cccc(F)c2)c[nH]1
IC50 (HeLa [2]): > 40 µM
IC50 (MOLT-4 [3]): 30 µM
ID50 [4]: 6 µM
ID50 [5]: 44 µM
IC50 (DNA polymerase beta): > 40 µM
ID50 [9]: > 40 µM

CC(C)CCn1cc(/C=C/C(=O)CC(=O)C(=O)O)c2ccccc21
IC50 (HeLa [2]): > 80 µM
IC50 (MOLT-4 [3]): 20 µM
ID50 [4]: 16.3 µM
ID50 [5]: > 40 µM
IC50 (DNA polymerase beta): > 40 µM
ID50 [9]: > 40 µM

O=C(/C=C/c1cn(CC(=O)N2CCOCC2)c2ccccc12)CC(=O)C(=O)O
IC50 (HeLa [2]): > 40 µM
IC50 (MOLT-4 [3]): > 40 µM
ID50 [4]: 24 µM
ID50 [5]: 40 µM
IC50 (DNA polymerase beta): > 40 µM
ID50 [9]: > 40 µM

O=C(/C=C/c1cn(-c2ccc(O)cc2)c2ccccc12)CC(=O)C(=O)O
IC50 (HeLa [2]): > 40 µM
IC50 (MOLT-4 [3]): > 40 µM
ID50 [4]: 5.2 µM
ID50 [5]: > 40 µM
IC50 (DNA polymerase beta): > 40 µM
ID50 [9]: > 40 µM

O=C(/C=C/c1cn(-c2ccccc2)c2ccccc12)CC(=O)C(=O)O
IC50 (HeLa [2]): > 40 µM
IC50 (MOLT-4 [3]): > 40 µM
ID50 [4]: 47 µM
ID50 [5]: 2 µM
IC50 (DNA polymerase beta): > 40 µM
ID50 [9]: > 50 µM

O=C(/C=C/c1cc(C(=O)c2ccccc2)cn1Cc1ccc(F)cc1)CC(=O)C(=O)O
Activity (MOLT-4 [10]): Active
Activity (MOLT-4 [11]): Active
Activity (HeLa [12]): Non-toxic
Activity (MOLT-4 [13]): Active
IC50 (HeLa [2]): > 40 µM
IC50 (MOLT-4 [3]): 9 µM
ID50 [4]: 9.5 µM
ID50 [5]: > 40 µM
IC50 (DNA polymerase beta): 40 µM
Activity (MOLT-4 [14]): 44%
ID50 [9]: > 40 µM
Activity (MOLT-4 [15]): 30%
Activity (HeLa [16]): Non-toxic

CCOC(=O)C(=O)CC(=O)/C=C/c1cc(C(=O)c2ccc(C#N)cc2)c[nH]1
Activity (MOLT-4 [17]): Active
Ki [1]: 1.7 µM
Activity (MOLT-4 [10]): Active
Activity (HeLa [12]): Non-toxic
Activity (MOLT-4 [13]): Active
IC50 (HeLa [2]): > 40 µM
IC50 (MOLT-4 [3]): 30 µM
ID50 [4]: 4.7 µM
ID50 [5]: > 40 µM
IC50 (DNA polymerase beta): > 40 µM
Ki [6]: 1.5 µM
inhibition (Homo sapiens [7]): inactive
inhibition (Homo sapiens [8]): Active
Activity (MOLT-4 [14]): 44%
ID50 [9]: > 40 µM
Activity (MOLT-4 [15]): 30%
Activity (HeLa [16]): Non-toxic

O=C(/C=C/c1cn(-c2ccc(Cl)cc2)c2ccccc12)CC(=O)C(=O)O
IC50 (HeLa [2]): > 40 µM
IC50 (MOLT-4 [3]): 27 µM
ID50 [4]: 31 µM
ID50 [5]: > 40 µM
IC50 (DNA polymerase beta): > 40 µM
ID50 [9]: 9 µM

N#Cc1ccc(C(=O)c2c[nH]c(/C=C/C(=O)CC(=O)C(=O)O)c2)cc1
IC50 (HeLa [2]): > 40 µM
IC50 (MOLT-4 [3]): > 40 µM
ID50 [4]: 1.1 µM
ID50 [5]: 40 µM
IC50 (DNA polymerase beta): > 40 µM
ID50 [9]: > 40 µM

O=C(/C=C/c1cn(Cc2ccc(F)cc2)c2ccccc12)CC(=O)C(=O)O
IC50 (HeLa [2]): > 40 µM
IC50 (MOLT-4 [3]): > 40 µM
ID50 [4]: 10 µM
ID50 [5]: > 40 µM
IC50 (DNA polymerase beta): > 40 µM
ID50 [9]: > 40 µM

C/C=C/n1cc(/C=C/C(=O)CC(=O)C(=O)O)c2ccccc21
IC50 (HeLa [2]): > 40 µM
IC50 (MOLT-4 [3]): > 40 µM
ID50 [4]: 33 µM
ID50 [5]: 10 µM
IC50 (DNA polymerase beta): > 40 µM
ID50 [9]: > 40 µM

O=C(/C=C/c1cc(C(=O)c2ccc(F)cc2)c[nH]1)CC(=O)C(=O)O
IC50 (HeLa [2]): > 40 µM
IC50 (MOLT-4 [3]): > 40 µM
ID50 [4]: 0.58 µM
ID50 [5]: 40 µM
IC50 (DNA polymerase beta): > 40 µM
ID50 [9]: > 40 µM

COc1ccc(Cn2cc(/C=C/C(=O)CC(=O)C(=O)O)c3ccccc32)cc1
IC50 (HeLa [2]): > 40 µM
IC50 (MOLT-4 [3]): > 40 µM
ID50 [4]: 10 µM
ID50 [5]: > 40 µM
IC50 (DNA polymerase beta): > 40 µM
ID50 [9]: > 40 µM

CN(C)C(=O)Cn1cc(/C=C/C(=O)CC(=O)C(=O)O)c2ccccc21
IC50 (HeLa [2]): > 40 µM
IC50 (MOLT-4 [3]): > 40 µM
ID50 [4]: 8.9 µM
ID50 [5]: 40 µM
IC50 (DNA polymerase beta): > 40 µM
ID50 [9]: > 40 µM

C=C(C)Cn1cc(/C=C/C(=O)CC(=O)C(=O)O)c2ccccc21
IC50 (HeLa [2]): 40 µM
IC50 (MOLT-4 [3]): 40 µM
ID50 [4]: 2.5 µM
ID50 [5]: 40 µM
IC50 (DNA polymerase beta): > 40 µM
ID50 [9]: > 40 µM
